We go through 9 molecules from ChEMBL document CHEMBL1154983, “Arylpiperazine-containing pyrrole 3-carboxamide derivatives targeting serotonin 5-HT(2A), 5-HT(2C), and the serotonin transporter as a potential antidepressant” (Bioorg Med Chem Lett, 2010).

SMILES strings stand for the structures. Activity calls are given as the source filed them. No cut-off for these calls is given here.

Assay [1] addresses 5-hydroxytryptamine receptor 2A (Homo sapiens, UniProt P28223). Kind of assay: Displacement of [3H]ketanserin from human recombinant 5-HT2A receptor expressed in CHO-K1 cells after 60 mins. It counts as cell-based. The essentials:
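Membranes were from CHO-K1 cells stably expressing 5-HT2A. Radioligand was at 1 nM, with mianserin defining nonspecific binding. Incubation ran 60 min at 27 °C in 50 mM Tris–HCl pH 7.4 with 4 mM CaCl2 and 0.1% ascorbic acid. Harvesting was by filtration through glass-fibre filters presoaked in 0.5% PEI.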

Assay [2] has as its target T1, 5-hydroxytryptamine receptor 2C (Homo sapiens, UniProt P28335).
T1 sequence (P28335 whole entry): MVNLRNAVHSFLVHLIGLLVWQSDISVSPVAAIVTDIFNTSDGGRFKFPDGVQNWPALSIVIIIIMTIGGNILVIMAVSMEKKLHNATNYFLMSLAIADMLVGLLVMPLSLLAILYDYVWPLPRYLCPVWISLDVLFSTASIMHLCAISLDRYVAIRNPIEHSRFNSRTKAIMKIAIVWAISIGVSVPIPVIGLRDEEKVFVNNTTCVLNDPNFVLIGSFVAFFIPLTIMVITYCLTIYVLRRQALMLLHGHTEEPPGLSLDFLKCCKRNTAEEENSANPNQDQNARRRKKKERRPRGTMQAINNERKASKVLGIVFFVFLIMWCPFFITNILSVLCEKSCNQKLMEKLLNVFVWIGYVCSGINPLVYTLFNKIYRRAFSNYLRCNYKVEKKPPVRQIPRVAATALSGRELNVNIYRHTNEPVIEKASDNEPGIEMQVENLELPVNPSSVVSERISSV
Kind of assay: Displacement of [3H]mesulergine from human recombinant 5-HT2C receptor expressed in CHO-K1 cells after 60 mins by rapid filtration assay. It counts as cell-based. Summed up: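 Frozen membranes were from CHO-K1 cells stably expressing human recombinant 5-HT2C, with 1.4 nM [3H]mesulergine. Buffer was 50 mM Tris–HCl pH 7.4, 4 mM CaCl2 and 0.1% ascorbic acid, with methiothepin for nonspecific binding. Incubation ran 60 min at 27 °C, stopped by rapid filtration through 0.5% PEI-presoaked glass-fibre filters.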

Assay [3] addresses Sodium-dependent serotonin transporter (Homo sapiens, UniProt P31645). Kind of assay: Displacement of [3H]imipramine from human SERT expressed in HEK293 cells after 30 mins by rapid filtration assay. It counts as cell-based. The essentials:
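Frozen membranes were from HEK293 cells expressing human SERT, with 4 nM [3H]imipramine in 50 mM Tris–HCl pH 7.4, 120 mM NaCl and 5 mM KCl. Unlabelled imipramine defined nonspecific binding. Incubation ran 30 min at 27 °C, terminated by rapid filtration through 0.5% PEI-presoaked glass-fibre filters.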

Assay [4] concerns Mus musculus. Kind of assay: Antidepressant activity in mouse assessed as decrease in duration of immobility at 100 mg/kg, po during final 5 mins of the 6 mins session by forced swimming test. It counts as functional. Summed up: (§1)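 Mice swam 10 min in a 25-cm glass cylinder (10 cm diameter) holding 15 cm of water at 23 1 °C. Twenty-four hours later, drug was given po 60 min before retesting. Immobility (floating upright with only small movements keeping head above water) was totalled over the last 5 min of the 6-min test.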

Assay [5] deals with Mus musculus. Kind of assay: Antidepressant activity in mouse assessed as decrease in duration of immobility at 50 mg/kg, po during final 5 mins of the 6 mins session by forced swimming test. Set-up: dose 50 mg/kg. It is filed as functional, organism-based. The essentials:
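Mice swim for 10 min in a 25-cm glass cylinder (10 cm diameter) holding 15 cm of water at 23 ± 1 °C. They are retested 24 h later for 6 min. Compound is suspended in 3% Tween 80 and given orally 60 min before the test. Total immobility time (floating upright, only small head-keeping movements) is scored over the last 5 min. Means ± S.E.M.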

The test system of assay [6] is Mus musculus. Kind of assay: Antidepressant activity in mouse assessed as decrease in duration of immobility at 25 mg/kg, po during final 5 mins of the 6 mins session by forced swimming test. It counts as functional. On the set-up: scale not given: the % may be the effect or the level left. The essentials:
as §1

The subject of assay [7] is Mus musculus. Kind of assay: Antidepressant activity in mouse assessed as decrease in duration of immobility at 10 mg/kg, po during final 5 mins of the 6 mins session by forced swimming test. It is filed as functional. Set-up: scale not given: the % may be the effect or the level left. Summed up: as §1
Assay [8] deals with T2, 5-hydroxytryptamine receptor 1A (Homo sapiens, UniProt P08908).
T2 sequence (P08908 whole entry): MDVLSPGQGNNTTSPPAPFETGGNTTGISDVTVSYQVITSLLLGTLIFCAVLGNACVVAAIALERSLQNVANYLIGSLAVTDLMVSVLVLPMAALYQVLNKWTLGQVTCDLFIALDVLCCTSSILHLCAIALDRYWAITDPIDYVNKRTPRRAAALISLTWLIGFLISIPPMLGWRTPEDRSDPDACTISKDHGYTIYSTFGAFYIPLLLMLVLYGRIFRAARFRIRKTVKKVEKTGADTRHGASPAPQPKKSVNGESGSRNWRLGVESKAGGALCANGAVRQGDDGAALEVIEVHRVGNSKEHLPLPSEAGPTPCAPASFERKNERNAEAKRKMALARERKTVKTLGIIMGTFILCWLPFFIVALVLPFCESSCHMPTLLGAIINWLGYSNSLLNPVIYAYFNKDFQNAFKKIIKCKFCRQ
Kind of assay: Inhibition of 5HT1A receptor.

Assay [9] addresses 5-hydroxytryptamine receptor 6 (Homo sapiens, UniProt P50406). Kind of assay: Inhibition of 5HT6 receptor.
In assay [10] the target is 5-hydroxytryptamine receptor 7 (Homo sapiens, UniProt P34969). Kind of assay: Inhibition of 5HT7 receptor.
The next assay addresses D(2) dopamine receptor (Homo sapiens, UniProt P14416). Kind of assay: Inhibition of dopamine D2 receptor.
Another assay concerns the target D(3) dopamine receptor (Homo sapiens, UniProt P35462). Kind of assay: Inhibition of dopamine D3 receptor.
Another assay addresses T3, D(4) dopamine receptor (Homo sapiens, UniProt P21917).
T3 sequence (P21917 whole entry): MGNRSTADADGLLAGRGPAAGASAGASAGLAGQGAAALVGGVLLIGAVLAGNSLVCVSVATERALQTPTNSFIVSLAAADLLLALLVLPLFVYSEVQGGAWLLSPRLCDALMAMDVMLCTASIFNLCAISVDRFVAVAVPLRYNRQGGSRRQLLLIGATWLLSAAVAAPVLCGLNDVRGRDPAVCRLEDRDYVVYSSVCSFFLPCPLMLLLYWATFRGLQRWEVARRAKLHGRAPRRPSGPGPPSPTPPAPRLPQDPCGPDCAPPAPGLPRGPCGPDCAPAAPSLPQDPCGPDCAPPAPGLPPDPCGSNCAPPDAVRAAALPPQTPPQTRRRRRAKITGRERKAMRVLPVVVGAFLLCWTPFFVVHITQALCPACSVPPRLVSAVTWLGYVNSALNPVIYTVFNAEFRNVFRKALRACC
Kind of assay: Inhibition of dopamine D4 receptor.

Sequence of 5-hydroxytryptamine receptor 2A (P28223 whole entry): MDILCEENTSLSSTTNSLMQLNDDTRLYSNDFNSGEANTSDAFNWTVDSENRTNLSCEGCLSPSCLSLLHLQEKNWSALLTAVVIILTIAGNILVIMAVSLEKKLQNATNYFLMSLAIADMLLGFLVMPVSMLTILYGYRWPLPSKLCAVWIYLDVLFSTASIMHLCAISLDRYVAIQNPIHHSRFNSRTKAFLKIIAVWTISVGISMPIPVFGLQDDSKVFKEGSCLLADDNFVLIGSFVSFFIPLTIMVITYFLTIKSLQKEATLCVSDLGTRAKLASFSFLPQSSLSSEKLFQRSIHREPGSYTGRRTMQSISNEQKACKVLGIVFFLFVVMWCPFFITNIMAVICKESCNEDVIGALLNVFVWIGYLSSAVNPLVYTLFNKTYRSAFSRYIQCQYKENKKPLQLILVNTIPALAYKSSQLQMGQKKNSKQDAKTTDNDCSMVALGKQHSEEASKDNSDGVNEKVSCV
Sequence of Sodium-dependent serotonin transporter (P31645 whole entry): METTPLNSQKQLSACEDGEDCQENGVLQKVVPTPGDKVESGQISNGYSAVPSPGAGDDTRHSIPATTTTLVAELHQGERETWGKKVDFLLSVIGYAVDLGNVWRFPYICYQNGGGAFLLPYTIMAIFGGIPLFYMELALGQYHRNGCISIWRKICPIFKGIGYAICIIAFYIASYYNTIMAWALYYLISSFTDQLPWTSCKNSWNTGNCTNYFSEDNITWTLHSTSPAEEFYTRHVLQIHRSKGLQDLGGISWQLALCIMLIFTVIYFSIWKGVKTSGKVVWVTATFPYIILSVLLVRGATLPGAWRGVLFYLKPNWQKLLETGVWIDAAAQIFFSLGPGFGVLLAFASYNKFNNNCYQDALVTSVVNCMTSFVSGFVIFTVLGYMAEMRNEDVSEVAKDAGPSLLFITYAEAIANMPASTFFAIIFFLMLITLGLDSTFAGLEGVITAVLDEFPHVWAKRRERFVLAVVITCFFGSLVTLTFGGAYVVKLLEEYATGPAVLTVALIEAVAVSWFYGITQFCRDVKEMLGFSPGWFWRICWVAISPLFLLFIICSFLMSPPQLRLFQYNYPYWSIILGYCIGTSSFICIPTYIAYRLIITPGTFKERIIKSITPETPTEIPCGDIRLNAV
Sequence of D(2) dopamine receptor (P14416 whole entry): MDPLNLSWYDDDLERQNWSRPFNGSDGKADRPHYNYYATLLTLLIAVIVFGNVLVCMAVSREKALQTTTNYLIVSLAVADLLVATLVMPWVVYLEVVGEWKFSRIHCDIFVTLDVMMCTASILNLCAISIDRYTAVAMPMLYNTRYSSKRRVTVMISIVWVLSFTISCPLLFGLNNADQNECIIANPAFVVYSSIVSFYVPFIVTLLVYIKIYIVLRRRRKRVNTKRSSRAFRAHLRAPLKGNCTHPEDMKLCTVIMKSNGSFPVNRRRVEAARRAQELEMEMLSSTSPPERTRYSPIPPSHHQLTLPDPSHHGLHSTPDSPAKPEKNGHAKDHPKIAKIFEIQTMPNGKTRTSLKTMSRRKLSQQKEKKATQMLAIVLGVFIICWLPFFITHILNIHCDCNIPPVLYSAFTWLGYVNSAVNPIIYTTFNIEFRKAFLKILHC
Sequence of 5-hydroxytryptamine receptor 7 (P34969 whole entry): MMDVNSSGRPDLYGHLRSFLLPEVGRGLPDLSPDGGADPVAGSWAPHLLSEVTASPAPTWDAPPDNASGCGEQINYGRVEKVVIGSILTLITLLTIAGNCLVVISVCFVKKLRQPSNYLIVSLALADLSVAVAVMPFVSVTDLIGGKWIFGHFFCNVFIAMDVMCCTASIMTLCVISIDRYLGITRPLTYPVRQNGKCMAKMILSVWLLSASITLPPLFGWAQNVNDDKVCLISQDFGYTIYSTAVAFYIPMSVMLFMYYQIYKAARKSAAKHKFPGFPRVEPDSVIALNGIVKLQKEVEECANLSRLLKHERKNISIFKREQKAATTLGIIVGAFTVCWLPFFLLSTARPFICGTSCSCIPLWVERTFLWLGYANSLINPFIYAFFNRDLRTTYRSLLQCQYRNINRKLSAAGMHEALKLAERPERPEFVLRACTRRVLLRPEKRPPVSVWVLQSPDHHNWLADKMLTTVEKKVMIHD
Sequence of 5-hydroxytryptamine receptor 6 (P50406 whole entry): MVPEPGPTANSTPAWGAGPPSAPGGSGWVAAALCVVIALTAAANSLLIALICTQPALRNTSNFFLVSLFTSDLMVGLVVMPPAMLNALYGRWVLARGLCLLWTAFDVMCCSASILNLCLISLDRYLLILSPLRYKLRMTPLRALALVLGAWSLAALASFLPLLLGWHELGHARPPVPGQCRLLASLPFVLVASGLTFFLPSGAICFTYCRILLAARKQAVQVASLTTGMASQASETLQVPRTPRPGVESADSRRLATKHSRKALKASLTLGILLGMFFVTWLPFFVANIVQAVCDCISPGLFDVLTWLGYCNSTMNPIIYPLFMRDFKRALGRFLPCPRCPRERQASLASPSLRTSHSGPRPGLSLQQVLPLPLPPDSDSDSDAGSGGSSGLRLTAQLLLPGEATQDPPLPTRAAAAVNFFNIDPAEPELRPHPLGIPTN
Sequence of D(3) dopamine receptor (P35462 whole entry): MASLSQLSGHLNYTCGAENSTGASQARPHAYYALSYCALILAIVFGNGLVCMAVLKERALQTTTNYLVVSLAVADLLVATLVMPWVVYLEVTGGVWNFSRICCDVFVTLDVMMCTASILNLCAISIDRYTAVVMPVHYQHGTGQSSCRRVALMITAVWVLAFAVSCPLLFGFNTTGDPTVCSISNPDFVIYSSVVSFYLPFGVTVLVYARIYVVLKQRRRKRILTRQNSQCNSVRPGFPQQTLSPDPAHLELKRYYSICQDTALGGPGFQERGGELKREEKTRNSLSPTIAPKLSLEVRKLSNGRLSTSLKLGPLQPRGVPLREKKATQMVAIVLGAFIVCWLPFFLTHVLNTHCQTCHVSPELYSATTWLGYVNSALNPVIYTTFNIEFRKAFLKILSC

Consider `Cc1c(C(=O)NCCCN2CCN(c3cccc(Cl)c3)CC2)cc(-c2ccccc2)n1Cc1ccccc1`, for which the half-maximal inhibitory concentration (IC50) came out at 179 nM in assay [1], 1440 nM in [2] and 235 nM in assay [3].

`CCn1c(-c2ccccc2)cc(C(=O)NCCCN2CCN(c3cccc(Cl)c3)CC2)c1C`: the outcome in the assay with Mus musculus [4] was inactive.

`Cc1cccc(N2CCN(CCCNC(=O)c3cc(-c4ccccc4)n(C)c3C)CC2)c1C`: in the assay with Mus musculus [5], the result was Active.

Regarding `CCCn1c(-c2ccccc2)cc(C(=O)NCCCN2CCN(c3cccc(Cl)c3Cl)CC2)c1C`, the Activity in the assay on Mus musculus [6] is reported as <50%; in the assay on Mus musculus [7], 80%. Moreover, the IC50 in [8] was 94 nM; in assay [9], 1900 nM; in assay [10] it was 408 nM; against D(2) dopamine receptor it was 3740 nM; against D(3) dopamine receptor, 1070 nM; on D(4) dopamine receptor, 645 nM.

For the molecule `CCCn1c(-c2ccccc2)cc(C(=O)NCCCN2CCN(c3cccc(C)c3C)CC2)c1C`, the IC50 in [1] stood at 129 nM; in assay [2], 225 nM; in assay [3], 76 nM.

In the case of `Cc1c(C(=O)NCCCN2CCN(c3cccc(Cl)c3)CC2)cc(-c2ccccc2)n1C`, in the assay with Mus musculus [4], the outcome was inactive.

As for `Cc1c(C(=O)NCCCN2CCN(c3cccc(Cl)c3)CC2)cc(-c2ccccc2)n1CC(C)C`, the IC50 stood at 333 nM in assay [1], 1600 nM in assay [2] and 110 nM in assay [3].

For `CCn1c(-c2ccccc2)cc(C(=O)NCCCN2CCN(c3cccc(Cl)c3Cl)CC2)c1C`, the Activity in the assay with Mus musculus [4] is <25%. In addition, in the assay with Mus musculus [7], the outcome was inactive.

In the case of `CCn1c(-c2ccccc2)cc(C(=O)NCCCN2CCN(c3cccc(C)c3C)CC2)c1C`, in the assay on Mus musculus [5], the outcome was Active.
